Source: the M2OR odorant receptor database
Where a chain is given by its changes, count along the chain named.

Assays:
Conditions in all cases: stereoisomer not certain
[1] = target: T1, OR2A7 (Homo sapiens) (UniProt Q96R45)
T1 sequence (whole entry): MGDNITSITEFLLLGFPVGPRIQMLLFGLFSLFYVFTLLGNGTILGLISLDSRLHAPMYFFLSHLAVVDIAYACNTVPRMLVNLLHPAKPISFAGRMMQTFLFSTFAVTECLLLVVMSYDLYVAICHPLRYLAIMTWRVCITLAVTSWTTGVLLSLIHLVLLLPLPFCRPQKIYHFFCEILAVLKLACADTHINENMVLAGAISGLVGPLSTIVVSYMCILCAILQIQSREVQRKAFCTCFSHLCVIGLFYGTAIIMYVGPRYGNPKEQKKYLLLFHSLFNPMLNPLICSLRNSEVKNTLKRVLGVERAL
Outline: (§1)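 Whether a receptor–molecule pair is responsive (active) rests on the original authors' judgment that its measured signal was statistically different from baseline. Pairs without that judgment are non-responsive (inactive). Sources used varied assay methods, commonly transient luciferase assays in mammalian cell lines.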

[2] = target: T2, OR2A12 (Homo sapiens) (UniProt Q8NGT7)
T2 sequence (whole entry): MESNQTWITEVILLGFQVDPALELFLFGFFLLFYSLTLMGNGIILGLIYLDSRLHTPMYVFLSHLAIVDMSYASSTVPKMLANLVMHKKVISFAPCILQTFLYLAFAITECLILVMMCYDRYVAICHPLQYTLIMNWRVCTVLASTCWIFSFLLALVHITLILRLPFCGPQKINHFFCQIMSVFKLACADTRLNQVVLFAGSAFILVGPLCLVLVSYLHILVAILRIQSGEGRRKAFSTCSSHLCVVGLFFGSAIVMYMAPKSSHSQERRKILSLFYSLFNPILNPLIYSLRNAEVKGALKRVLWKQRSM
Outline: as §1

[3] = target: T3, OR2A14 (Homo sapiens) (UniProt Q96R47)
T3 sequence (whole entry): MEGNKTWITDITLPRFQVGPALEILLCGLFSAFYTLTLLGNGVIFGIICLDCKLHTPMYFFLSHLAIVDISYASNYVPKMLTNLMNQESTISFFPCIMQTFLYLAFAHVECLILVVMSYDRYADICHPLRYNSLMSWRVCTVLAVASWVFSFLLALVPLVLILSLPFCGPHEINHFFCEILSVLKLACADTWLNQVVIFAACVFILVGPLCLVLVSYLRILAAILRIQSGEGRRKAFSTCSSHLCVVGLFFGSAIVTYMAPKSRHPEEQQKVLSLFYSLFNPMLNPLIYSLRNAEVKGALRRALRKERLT
Outline: as §1

[4] = target: T4, OR2A2 (Homo sapiens) (UniProt Q6IF42)
T4 sequence (whole entry): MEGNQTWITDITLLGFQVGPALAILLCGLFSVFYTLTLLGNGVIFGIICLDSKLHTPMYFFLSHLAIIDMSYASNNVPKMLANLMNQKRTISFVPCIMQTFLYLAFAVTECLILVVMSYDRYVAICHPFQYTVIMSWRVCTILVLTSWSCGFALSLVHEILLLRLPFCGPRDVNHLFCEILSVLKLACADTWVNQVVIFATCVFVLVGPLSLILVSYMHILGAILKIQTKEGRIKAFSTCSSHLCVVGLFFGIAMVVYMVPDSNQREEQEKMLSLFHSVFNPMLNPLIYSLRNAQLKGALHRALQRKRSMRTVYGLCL
Outline: as §1

[5] = target: T5, OR2A25 (Homo sapiens) (UniProt A4D2G3)
T5 sequence (whole entry): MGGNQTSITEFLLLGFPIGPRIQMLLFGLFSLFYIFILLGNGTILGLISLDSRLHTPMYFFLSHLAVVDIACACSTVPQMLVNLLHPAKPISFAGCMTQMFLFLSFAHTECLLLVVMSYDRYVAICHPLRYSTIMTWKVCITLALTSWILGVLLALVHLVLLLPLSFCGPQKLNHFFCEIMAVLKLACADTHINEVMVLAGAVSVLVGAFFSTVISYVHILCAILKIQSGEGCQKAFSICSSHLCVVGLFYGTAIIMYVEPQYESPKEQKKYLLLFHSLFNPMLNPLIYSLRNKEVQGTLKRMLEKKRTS
Outline: as §1

[6] = target: T6, OR2A4 (Homo sapiens) (UniProt O95047)
T6 sequence (whole entry): T1 sequence (whole entry) with T9R, C238R, F250V
Outline: as §1

[7] = target: T7, OR2A5 (Homo sapiens) (UniProt Q96R48)
T7 sequence (whole entry): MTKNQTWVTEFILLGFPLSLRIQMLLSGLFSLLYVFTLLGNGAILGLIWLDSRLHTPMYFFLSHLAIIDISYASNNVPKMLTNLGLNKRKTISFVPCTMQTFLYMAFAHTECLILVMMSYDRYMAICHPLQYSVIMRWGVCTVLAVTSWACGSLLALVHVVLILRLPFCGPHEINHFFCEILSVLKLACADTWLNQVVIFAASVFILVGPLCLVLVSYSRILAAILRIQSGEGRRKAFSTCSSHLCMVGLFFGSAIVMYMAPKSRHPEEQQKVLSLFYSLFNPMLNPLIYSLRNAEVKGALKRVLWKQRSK
Outline: as §1

[8] = target: T8, OR2AE1 (Homo sapiens) (UniProt Q8NHA4)
T8 sequence (whole entry): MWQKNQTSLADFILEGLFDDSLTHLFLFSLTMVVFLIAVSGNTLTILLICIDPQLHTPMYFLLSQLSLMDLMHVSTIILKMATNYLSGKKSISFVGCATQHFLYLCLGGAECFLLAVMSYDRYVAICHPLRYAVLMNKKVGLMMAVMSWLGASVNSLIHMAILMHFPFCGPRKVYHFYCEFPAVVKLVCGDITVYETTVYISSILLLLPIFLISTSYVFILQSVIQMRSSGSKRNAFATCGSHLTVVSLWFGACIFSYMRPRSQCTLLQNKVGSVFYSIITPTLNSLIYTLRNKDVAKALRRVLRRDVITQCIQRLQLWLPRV
Outline: as §1

[9] = target: T9, OR2AG1 (Homo sapiens) (UniProt Q9H205)
T9 sequence (whole entry): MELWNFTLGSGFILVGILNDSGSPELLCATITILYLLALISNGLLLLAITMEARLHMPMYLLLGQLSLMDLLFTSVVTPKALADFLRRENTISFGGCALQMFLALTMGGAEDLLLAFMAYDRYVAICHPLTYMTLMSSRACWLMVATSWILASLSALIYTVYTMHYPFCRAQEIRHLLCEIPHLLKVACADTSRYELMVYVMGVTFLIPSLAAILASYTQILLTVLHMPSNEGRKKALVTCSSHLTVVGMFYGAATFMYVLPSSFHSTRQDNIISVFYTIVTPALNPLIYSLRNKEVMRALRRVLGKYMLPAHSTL
Outline: as §1

[10] = target: T10, OR2AG2 (Homo sapiens) (UniProt A6NM03)
T10 sequence (whole entry): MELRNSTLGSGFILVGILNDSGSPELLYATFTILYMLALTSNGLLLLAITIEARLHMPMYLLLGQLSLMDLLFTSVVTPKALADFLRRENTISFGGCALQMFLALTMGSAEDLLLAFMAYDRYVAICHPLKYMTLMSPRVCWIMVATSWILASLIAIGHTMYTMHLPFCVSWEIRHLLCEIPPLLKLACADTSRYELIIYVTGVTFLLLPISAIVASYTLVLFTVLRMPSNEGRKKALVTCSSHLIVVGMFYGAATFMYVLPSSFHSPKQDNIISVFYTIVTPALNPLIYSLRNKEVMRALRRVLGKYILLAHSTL
Outline: as §1

[11] = target: T11, OR2AJ1 (Homo sapiens) (UniProt Q8NGZ0)
T11 sequence (whole entry): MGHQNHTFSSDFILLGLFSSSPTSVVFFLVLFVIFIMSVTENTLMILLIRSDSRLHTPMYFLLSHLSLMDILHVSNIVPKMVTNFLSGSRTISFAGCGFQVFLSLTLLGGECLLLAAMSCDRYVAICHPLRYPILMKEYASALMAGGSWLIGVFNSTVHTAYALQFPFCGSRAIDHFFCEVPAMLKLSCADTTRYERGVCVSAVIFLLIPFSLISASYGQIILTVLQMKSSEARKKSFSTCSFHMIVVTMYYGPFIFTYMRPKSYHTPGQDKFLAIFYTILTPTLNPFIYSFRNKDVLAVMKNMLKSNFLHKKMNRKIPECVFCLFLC
Outline: as §1

[12] = target: T12, OR2AK2 (Homo sapiens) (UniProt Q8NG84)
T12 sequence (whole entry): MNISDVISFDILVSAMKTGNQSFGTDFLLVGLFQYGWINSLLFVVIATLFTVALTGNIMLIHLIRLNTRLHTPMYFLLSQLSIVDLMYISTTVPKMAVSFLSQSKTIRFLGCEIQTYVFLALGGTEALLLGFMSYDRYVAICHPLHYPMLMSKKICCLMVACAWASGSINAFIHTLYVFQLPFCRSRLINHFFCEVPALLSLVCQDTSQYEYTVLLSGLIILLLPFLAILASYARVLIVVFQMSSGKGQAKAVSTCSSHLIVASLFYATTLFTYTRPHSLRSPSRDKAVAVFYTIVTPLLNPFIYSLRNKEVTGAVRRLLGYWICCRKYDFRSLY
Outline: as §1

[13] = target: T13, OR2AP1 (Homo sapiens) (UniProt Q8NGE2)
T13 sequence (whole entry): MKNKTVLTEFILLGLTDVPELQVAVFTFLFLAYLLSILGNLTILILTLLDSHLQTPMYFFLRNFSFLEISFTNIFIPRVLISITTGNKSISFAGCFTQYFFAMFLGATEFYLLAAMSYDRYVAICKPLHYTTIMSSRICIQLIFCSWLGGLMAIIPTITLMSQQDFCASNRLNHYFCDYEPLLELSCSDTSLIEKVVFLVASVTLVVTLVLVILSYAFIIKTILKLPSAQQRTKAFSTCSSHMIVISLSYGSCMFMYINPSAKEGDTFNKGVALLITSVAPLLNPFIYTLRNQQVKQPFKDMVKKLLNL
Outline: as §1

[14] = target: T14, OR2AT4 (Homo sapiens) (UniProt A6NND4)
T14 sequence (whole entry): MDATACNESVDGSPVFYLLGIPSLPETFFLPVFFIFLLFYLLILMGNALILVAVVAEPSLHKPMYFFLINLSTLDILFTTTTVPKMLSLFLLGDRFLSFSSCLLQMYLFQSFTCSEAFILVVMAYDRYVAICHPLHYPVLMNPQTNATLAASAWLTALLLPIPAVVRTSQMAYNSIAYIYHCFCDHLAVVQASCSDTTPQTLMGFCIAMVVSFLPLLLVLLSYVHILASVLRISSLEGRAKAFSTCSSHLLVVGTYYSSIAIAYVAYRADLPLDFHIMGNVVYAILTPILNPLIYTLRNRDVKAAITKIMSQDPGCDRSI
Outline: as §1

[15] = target: T15, OR2B11 (Homo sapiens) (UniProt Q5JQS5)
T15 sequence (whole entry): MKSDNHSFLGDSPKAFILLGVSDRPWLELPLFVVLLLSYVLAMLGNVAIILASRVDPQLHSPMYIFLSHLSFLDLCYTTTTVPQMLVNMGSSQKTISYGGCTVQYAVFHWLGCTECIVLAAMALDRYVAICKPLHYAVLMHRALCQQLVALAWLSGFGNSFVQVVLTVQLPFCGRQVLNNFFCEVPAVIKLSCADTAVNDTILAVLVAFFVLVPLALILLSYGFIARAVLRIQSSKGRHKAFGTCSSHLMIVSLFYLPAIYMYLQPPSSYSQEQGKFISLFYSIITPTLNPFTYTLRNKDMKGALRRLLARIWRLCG
Outline: as §1

[16] = target: T16, OR2B2 (Homo sapiens) (UniProt Q9GZK3)
T16 sequence (whole entry): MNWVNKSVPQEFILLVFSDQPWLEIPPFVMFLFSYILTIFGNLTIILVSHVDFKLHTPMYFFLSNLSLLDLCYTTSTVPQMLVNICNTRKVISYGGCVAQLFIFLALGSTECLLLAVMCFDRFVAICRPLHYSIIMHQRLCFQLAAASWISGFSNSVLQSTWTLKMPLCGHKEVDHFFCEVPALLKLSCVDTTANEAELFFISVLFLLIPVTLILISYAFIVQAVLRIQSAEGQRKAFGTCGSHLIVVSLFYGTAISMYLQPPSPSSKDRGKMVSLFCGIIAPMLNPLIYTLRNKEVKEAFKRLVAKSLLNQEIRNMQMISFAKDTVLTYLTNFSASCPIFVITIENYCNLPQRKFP
Outline: as §1

Measured: odorant receptor agonist call

CCCCCCCCCCCCO
inactive: [1]

Cc1ccc(C(C)C)cc1
inactive: [1]

CCCCC(S)C(C)CO (stereo not drawn)
inactive: all assays above
